Test results: ChEMBL document CHEMBL1146369, “Novel and versatile methodology for synthesis of cyclic imides and evaluation of their cytotoxic, DNA binding, apoptotic inducing activities and molecular modeling study” (Eur J Med Chem, 2007)

Columns and labels:
Vero = experiment: Cytotoxicity against Vero cells; format: cell-based; details: Chlorocebus sabaeus
Outline: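 Confluent Vero monolayers in 96-well trays, DMEM with 10% calf serum, exposed in triplicate to 1–500 µM for 48 h at 37 °C. Cells then fixed with 3.7% formaldehyde, rinsed and examined visually. IC50 taken as the concentration causing about 50% loss of monolayer.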

Neutrophil [1] = experiment: Apoptotic activity in human blood neutrophils after 72 hrs; format: functional; parameters: concentration or dose not given beside the values
Outline: (§1)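 Neutrophils (>98% pure) isolated from peripheral blood of healthy donors by dextran sedimentation and discontinuous plasma Percoll gradients. Cultured at 37 °C, 5% CO2 in RPMI 1640 with 10% autologous platelet-rich-plasma-derived serum. Compound given at 50 µM in DMSO; controls were untreated cells and 0.01% DMSO. Apoptosis scored by May-Grunwald Giemsa morphology, 500 cells/slide, at 0–72 h. Mean ± SD, n = 3-5.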

[2] = Partition coefficient, log P of the compound; format: physicochemical; details: octanol/water
[3] = Binding affinity to DNA by methyl green/DNA displacement assay; details: Homo sapiens
Neutrophil [4] = experiment: Apoptotic activity in human blood neutrophils after 24 hrs; format: functional; parameters: concentration or dose not given beside the values; outline: as §1
Neutrophil [5] = experiment: Apoptotic activity in human blood neutrophils after 48 hrs; format: functional; parameters: concentration or dose not given beside the values; outline: as §1

| Compound | IC50 (Vero) | Activity (Neutrophil [1]) | logP [2] | C50 [3] | Activity (Neutrophil [4]) | Activity (Neutrophil [5]) |
| --- | --- | --- | --- | --- | --- | --- |
| COc1ccc(CN2C(=O)c3nccnc3C2=O)cc1OC | > 100 µM | – | – | – | – | – |
| O=C1[C@@H]2C3C=CC(CC3)[C@@H]2C(=O)N1C12CC3CC(CC(C3)C1)C2 | 14 µM | 68.11% | 2.2 | 69 µg/mL | 35.5% | 53.2% |
| O=C1c2cccnc2C(=O)N1Cc1ccc(Cl)cc1 | 95 µM | – | – | – | – | – |
| O=C1c2cccnc2C(=O)N1Cc1ccccc1 | > 100 µM | – | – | – | – | – |
| O=C1c2nccnc2C(=O)N1CCc1ccccc1 | > 100 µM | – | – | – | – | – |
| C[C@@H](c1ccccc1)N1C(=O)[C@@H]2C3C=CC(CC3)[C@@H]2C1=O | 49 µM | – | – | – | – | – |
| O=C1[C@@H]2C3C=CC(CC3)[C@@H]2C(=O)N1CCc1ccccc1 | 87 µM | – | 2.5 | – | – | – |
| COc1ccc(CN2C(=O)[C@@H]3C4C=CC(CC4)[C@@H]3C2=O)cc1OC | 63 µM | – | – | – | – | – |
| O=c1c(O)c(-c2ccc(O)c(O)c2)oc2cc(O)cc(O)c12 [QUERCETIN] | – | 71.3% | – | – | 39.9% | 49.9% |
| O=C1c2ccccc2C(=O)N1Cc1ccccc1 | 100 µM | – | – | – | – | – |
| Cc1cccc(C)c1N1C(=O)[C@@H]2C3C=CC(CC3)[C@@H]2C1=O | 13 µM | 67.98% | 3.1 | 53 µg/mL | 38.4% | 53.2% |
| CCN1C(=O)[C@@H]2C3C=CC(CC3)[C@@H]2C1=O | > 100 µM | – | 0.8 | – | – | – |
| O=C1c2ccccc2C(=O)N1CCc1ccccc1 | 100 µM | – | – | – | – | – |
| O=C1[C@@H]2C3C=CC(CC3)[C@@H]2C(=O)N1Cc1ccc(Cl)cc1 | 51 µM | – | – | – | – | – |
| O=C1[C@@H]2C3C=CC(CC3)[C@@H]2C(=O)N1c1ccccc1 | 67 µM | – | – | – | – | – |
| CC(C)c1cccc(C(C)C)c1N1C(=O)c2nccnc2C1=O | 20 µM | 46.11% | 4.2 | – | 24.07% | 38.1% |
| C[C@@H](c1ccccc1)N1C(=O)c2nccnc2C1=O | 85 µM | – | – | – | – | – |
| O=c1[nH]cc(F)c(=O)[nH]1 [FLUOROURACIL] | 0.2 µM | – | – | – | – | – |
| CCN1C(=O)c2nccnc2C1=O | > 100 µM | – | – | – | – | – |

| Compound | IC50 (Vero) | Activity (Neutrophil [1]) | logP [2] | C50 [3] | Activity (Neutrophil [4]) | Activity (Neutrophil [5]) |
| --- | --- | --- | --- | --- | --- | --- |
| O=C1[C@@H]2C3C=CC(CC3)[C@@H]2C(=O)N1Cc1ccccc1 | 74 µM | – | 2.3 | – | – | – |
| C[C@H](c1ccccc1)N1C(=O)c2cccnc2C1=O | 81 µM | – | – | – | – | – |
| COc1ccc(CN2C(=O)c3nccnc3C2=O)cc1 | > 100 µM | – | – | – | – | – |
| CCCCCc1ccc(N2C(=O)[C@@H]3C4C=CC(CC4)[C@@H]3C2=O)cc1 | 10 µM | 70.01% | 4.2 | 31 µg/mL | 39.11% | 58.06% |
| CC(C)c1cccc(C(C)C)c1N1C(=O)c2cccnc2C1=O | 21 µM | 41.62% | 4.6 | – | 19.1% | 32.77% |
| Cc1cccc(C)c1N1C(=O)c2nccnc2C1=O | 18 µM | 50.1% | 2.7 | 59 µg/mL | 28% | 42.03% |
| C[C@@H](c1ccccc1)N1C(=O)c2cccnc2C1=O | 92 µM | – | – | – | – | – |
| CCCCCc1ccc(N2C(=O)c3cccnc3C2=O)cc1 | 18 µM | 57.87% | 4.3 | 49 µg/mL | 32.11% | 47.05% |
| C[C@H](c1ccccc1)N1C(=O)[C@@H]2C3C=CC(CC3)[C@@H]2C1=O | 43 µM | – | – | – | – | – |
| O=C1c2cccnc2C(=O)N1C12CC3CC(CC(C3)C1)C2 | 18 µM | 56.1% | 2.3 | – | 31.1% | 46% |
| Cc1cccc(C)c1N1C(=O)c2cccnc2C1=O | 20 µM | 44.16% | 3.2 | 64 µg/mL | 22.21% | 35% |
| CC(C)(C)N1C(=O)c2cccnc2C1=O | 33 µM | 30.23% | 1.4 | – | 11% | 25.07% |
| O=C1c2cccnc2C(=O)N1c1ccc(C(F)(F)F)cc1 | 87 µM | – | – | – | – | – |
| C[C@@H](c1ccccc1)N1C(=O)c2ccccc2C1=O | > 100 µM | – | – | – | – | – |
| O=C1[C@@H]2C3C=CC(CC3)[C@@H]2C(=O)N1c1ccc(Cl)cc1 | 77 µM | – | – | – | – | – |
| O=C1c2cccnc2C(=O)N1CCc1ccccc1 | > 100 µM | – | – | – | – | – |
| O=C1[C@@H]2C3C=CC(CC3)[C@@H]2C(=O)N1c1ccc(C(F)(F)F)cc1 | 75 µM | – | – | – | – | – |
| CC(C)c1cccc(C(C)C)c1N1C(=O)c2ccccc2C1=O | 23 µM | 39.1% | 5.1 | – | 15.56% | 30.2% |
| CC(C)c1cccc(C(C)C)c1N1C(=O)[C@@H]2C3C=CC(CC3)[C@@H]2C1=O | 16 µM | 59.2% | 4.6 | – | 32.4% | 49.11% |

| Compound | IC50 (Vero) | Activity (Neutrophil [1]) | logP [2] | C50 [3] | Activity (Neutrophil [4]) | Activity (Neutrophil [5]) |
| --- | --- | --- | --- | --- | --- | --- |
| O=C1c2nccnc2C(=O)N1c1ccc(C(F)(F)F)cc1 | 80 µM | – | – | – | – | – |
| O=C1c2cccnc2C(=O)N1c1ccccc1 | 72 µM | – | – | – | – | – |
| O=C1c2ccccc2C(=O)N1c1ccccc1 [N-PHENYL-PHTHALIMIDE] | 82 µM | – | – | – | – | – |
| O=C1c2nccnc2C(=O)N1c1ccccc1 | 71 µM | – | – | – | – | – |
| COc1ccc(CN2C(=O)[C@@H]3C4C=CC(CC4)[C@@H]3C2=O)cc1 | 67 µM | – | – | – | – | – |
| O=C1c2ccccc2C(=O)N1C12CC3CC(CC(C3)C1)C2 | 20 µM | 42.01% | 2.7 | – | 21.11% | 34.66% |
| CC(C)(C)N1C(=O)[C@@H]2C3C=CC(CC3)[C@@H]2C1=O | 27 µM | 35.64% | 1.3 | – | 12.82% | 29.76% |
| COc1ccc(CN2C(=O)c3cccnc3C2=O)cc1OC | > 100 µM | – | – | – | – | – |
| O=C1c2nccnc2C(=O)N1Cc1ccc(Cl)cc1 | 88 µM | – | – | – | – | – |
| CCCCCc1ccc(N2C(=O)c3nccnc3C2=O)cc1 | 16 µM | 60% | 3.8 | 42 µg/mL | 31.1% | 49.2% |
| O=C1c2nccnc2C(=O)N1c1ccc(Cl)cc1 | 86 µM | – | – | – | – | – |
| CC(C)(C)N1C(=O)c2nccnc2C1=O | 32 µM | 33.91% | 0.9 | – | 12% | 27.6% |
| O=C1c2nccnc2C(=O)N1Cc1ccccc1 | > 100 µM | – | – | – | – | – |
| C[C@H](c1ccccc1)N1C(=O)c2nccnc2C1=O | 79 µM | – | – | – | – | – |
| COc1ccc(CN2C(=O)c3cccnc3C2=O)cc1 | > 100 µM | – | – | – | – | – |
| O=C1c2cccnc2C(=O)N1c1ccc(Cl)cc1 | 92 µM | – | – | – | – | – |
| CCN1C(=O)c2cccnc2C1=O | > 100 µM | – | – | – | – | – |
| O=C1c2nccnc2C(=O)N1C12CC3CC(CC(C3)C1)C2 | 18 µM | 54.05% | 1.8 | – | 30.01% | 45.1% |
